The source made the active and inactive calls. The rule behind the calls is not given here.
Tests used:
[1] = Antiproliferative activity against human PC3 cells after 48 hrs by MTT assay; assay type: functional, cell-based; conditions: PC-3, 48 h
How it was run: (§1)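 Cells seeded at 3,000-5,000/well by doubling time and grown 24 h (37 °C, 5% CO2). HT-29/U87MG kept in DMEM + 10% FBS; A549/PC-3/HaCaT in RPMI-1640 + 10% FBS. Compounds for 48 h, then MTT 4 h, formazan dissolved in DMSO, A570 minus A630. % inhibition vs DMSO-treated cells; IC50 by probit. Three independent experiments in quadruplicate; mean ± SD.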

HT-29 = assay: Antiproliferative activity against human HT-29 cells after 48 hrs by MTT assay; assay type: functional, cell-based; conditions: HT-29, 48 h; how it was run: as §1
HaCaT = assay: Antiproliferative activity against human HaCaT cells after 48 hrs by MTT assay; assay type: cell-based; how it was run: as §1
[2] = Antiproliferative activity against human U87MG cells after 48 hrs by MTT assay; assay type: functional, cell-based, U-87MG ATCC; conditions: U-87 MG; how it was run: as §1
A549 [3] = assay: Antiproliferative activity against human A549 cells after 48 hrs by MTT assay; assay type: functional, cell-based; conditions: A549, 48 h; how it was run: as §1
A549 [4] = assay: Induction of apoptosis in human A549 cells assessed as intracellular ROS level at antiproliferative IC50 after 24 hrs by DCFDA staining based fluorescence microscopic analysis relative to control; assay type: functional
A549 [5] = assay: Anti-migratory activity in human A549 cells at antiproliferative IC50 after 24 to 48 hrs by wound healing assay; assay type: functional, cell-based
A549 [6] = assay: Anti-migratory activity in human A549 cells assessed as disruption of actin fibre assembly after 12 hrs by rhodamine phalloidin/Hoechst 33242 staining based confocal microscopic analysis; assay type: functional, cell-based
How it was run: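 A549 cells (1x10⁶/well) grown on coverslips 24 h, then exposed to compounds 12 h. Washed, fixed in 4% paraformaldehyde in PBS, stained with rhodamine-phalloidin (F-actin) and Hoechst 33242 (nuclei), mounted in anti-fade. Examined by confocal microscopy, 20X objective.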

A549 [7] = assay: Cell cycle arrest in human A549 cells assessed as accumulation at G2/M phase at antiproliferative IC50 after 24 hrs by propidium iodide staining based flow cytometry (reference value: 27.2%); assay type: functional
A549 [8] = assay: Induction of apoptosis in human A549 cells assessed as loss in mitochondrial membrane potential at antiproliferative IC50 after 24 hrs by rhodamine 123 staining based spectrofluorometry relative to control; assay type: functional
How it was run: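 A549 cells plated at 5×10^5 cells/mL, adhered overnight, then 24 h at IC50. Harvested and incubated with rhodamine-123 (10 µg/mL) in PBS 30 min at room temp, washed. Fluorescence read by spectrofluorometer, ex 480/em 530 nm, vs untreated cells. Mean ± SD of three independent experiments, each in triplicate.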

A549 [9] = assay: Induction of apoptosis in human A549 cells assessed as nuclear fragmentation at antiproliferative IC50 after 24 hrs by Hoechst 33242 staining based confocal microscopic analysis; assay type: functional, cell-based
How it was run: (§2)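 A549 cells (1x10⁶/well) on coverslips exposed 24 h at IC50, then fixed in 4% paraformaldehyde 10 min at 4 °C. Stained with Hoechst 33242 (5 μg/mL) 20 min at room temp. Nuclear morphology examined by confocal microscopy, excitation 350/emission 460 nm, 20X.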

A549 [10] = assay: Induction of apoptosis in human A549 cells assessed as chromatin condensation at antiproliferative IC50 after 24 hrs by Hoechst 33242 staining based confocal microscopic analysis; assay type: functional, cell-based; how it was run: as §2
[11] = Selectivity ratio of IC50 for human HaCaT cells to IC50 for human A549 cells; assay type: ADME, cell-based; conditions: HaCaT cells versus A549 cells, read-out: Ratio IC50
How it was run: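 Ratio built from MTT IC50s: 48 h exposure, absorbance 570 minus 630 nm, inhibition relative to DMSO vehicle, probit-fitted IC50 for HaCaT keratinocytes and A549 cells. Three independent experiments, quadruplicate wells.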

| SMILES | IC50 [1] | IC50 (HT-29) | IC50 (HaCaT) | IC50 [2] | IC50 (A549 [3]) | fold change (FC) (A549 [4]) | Activity (A549 [5]) | Activity (A549 [6]) | Activity (A549 [7]) | Activity (A549 [8]) | Activity (A549 [9]) | Activity (A549 [10]) | selectivity ratio [11] |
| --- | --- | --- | --- | --- | --- | --- | --- | --- | --- | --- | --- | --- | --- |
| COc1ccc(-c2nn(-c3ccccc3)cc2C(=O)/C=C\Nc2ccc(F)cc2)cc1 | 5.73 µM | 7.65 µM | 8.91 µM | 8.91 µM | 3.98 µM |  |  |  |  |  |  |  |  |
| COc1ccc(N/C=C\C(=O)c2cn(-c3ccccc3)nc2-c2cc(OC)c(OC)c(OC)c2)cc1 | 9.6 µM | 5.78 µM | > 50 µM | 12.8 µM | 4.78 µM |  |  |  |  |  |  |  |  |
| COc1ccc(N/C=C\C(=O)c2cn(-c3ccccc3)nc2-c2ccccc2)cc1 | 6.4 µM | 1.56 µM | > 50 µM | > 50 µM | 3.25 µM |  |  |  |  |  |  |  |  |
| O=C(/C=C\Nc1ccc(C(F)(F)F)cc1)c1cn(-c2ccccc2)nc1-c1ccc(F)cc1 | > 50 µM | > 50 µM | > 50 µM | > 50 µM | > 50 µM |  |  |  |  |  |  |  |  |
| COc1ccc(-c2nn(-c3ccccc3)cc2C(=O)/C=C\Nc2ccc(C(F)(F)F)cc2)cc1 | > 50 µM | 9.87 µM | > 50 µM | > 50 µM | > 50 µM |  |  |  |  |  |  |  |  |
| COc1cc(-c2nn(-c3ccccc3)cc2C(=O)/C=C\Nc2ccc(C(F)(F)F)cc2)cc(OC)c1OC | > 50 µM | > 50 µM | > 50 µM | > 50 µM | > 50 µM |  |  |  |  |  |  |  |  |
| COc1ccc(-c2nn(-c3ccccc3)cc2C(=O)/C=C\Nc2ccc(O)cc2)cc1 | 1.98 µM | 2.46 µM | 34.6 µM | 3.73 µM | 2.77 µM | 2.1 | Active | Active | 43.1% | 43.5% | Active | Active | 10 |
| COc1ccc(N/C=C\C(=O)c2cn(-c3ccccc3)nc2-c2ccc(F)cc2)cc1 | 4.6 µM | 3.2 µM | 19.6 µM | 2.5 µM | 8.9 µM |  |  |  |  |  |  |  |  |
| O=C(/C=C\Nc1ccc(Cl)cc1)c1cn(-c2ccccc2)nc1-c1ccc(Cl)cc1 | 3.89 µM | 4.65 µM | 23.4 µM | 13.1 µM | 3.67 µM |  |  |  |  |  |  |  |  |
| O=C(/C=C\Nc1ccc(C(F)(F)F)cc1)c1cn(-c2ccccc2)nc1-c1ccccc1 | > 50 µM | > 50 µM | > 50 µM | > 50 µM | > 50 µM |  |  |  |  |  |  |  |  |
| O=C(/C=C\Nc1ccc(O)cc1)c1cn(-c2ccccc2)nc1-c1ccc(F)cc1 | 2.6 µM | 1.9 µM | 16.3 µM | 4.7 µM | 1.5 µM | 2.1 | Active | Active | 41% | 30% | Active | Active | 10 |
| COc1cc(N/C=C\C(=O)c2cn(-c3ccccc3)nc2-c2ccccc2)cc(OC)c1OC | 5.93 µM | 9.8 µM | 36.2 µM | 2.35 µM | 6.34 µM |  |  |  |  |  |  |  |  |
| COc1cc(-c2nn(-c3ccccc3)cc2C(=O)/C=C\Nc2ccc(Cl)cc2)cc(OC)c1OC | 11.2 µM | 7.68 µM | 30.2 µM | 3.21 µM | 8.67 µM |  |  |  |  |  |  |  |  |
| O=C(/C=C\Nc1ccc(C(F)(F)F)cc1)c1cn(-c2ccccc2)nc1-c1ccc(Cl)cc1 | > 50 µM | > 50 µM | > 50 µM | > 50 µM | > 50 µM |  |  |  |  |  |  |  |  |
| O=C(/C=C\Nc1ccc(Cl)cc1)c1cn(-c2ccccc2)nc1-c1ccccc1 | 5.2 µM | 3.61 µM | 28.4 µM | 11.4 µM | 14.1 µM |  |  |  |  |  |  |  |  |
| O=C(/C=C\Nc1ccc(Cl)cc1)c1cn(-c2ccccc2)nc1-c1ccc(F)cc1 | 3.8 µM | 4.6 µM | 21.3 µM | 8.9 µM | 6.7 µM |  |  |  |  |  |  |  |  |

| SMILES | IC50 [1] | IC50 (HT-29) | IC50 (HaCaT) | IC50 [2] | IC50 (A549 [3]) | fold change (FC) (A549 [4]) | Activity (A549 [5]) | Activity (A549 [6]) | Activity (A549 [7]) | Activity (A549 [8]) | Activity (A549 [9]) | Activity (A549 [10]) | selectivity ratio [11] |
| --- | --- | --- | --- | --- | --- | --- | --- | --- | --- | --- | --- | --- | --- |
| O=C(/C=C\Nc1ccc(O)cc1)c1cn(-c2ccccc2)nc1-c1ccccc1 | 3.6 µM | 5 µM | 44.6 µM | 4.29 µM | 3.21 µM |  |  |  |  |  |  |  |  |
| COc1ccc(-c2nn(-c3ccccc3)cc2C(=O)/C=C\Nc2ccc(Cl)cc2)cc1 | 3.89 µM | 4.76 µM | 20.9 µM | 8.86 µM | 2.97 µM |  |  |  |  |  |  |  |  |
| O=C(/C=C\Nc1ccc(F)cc1)c1cn(-c2ccccc2)nc1-c1ccccc1 | 7.98 µM | 6.87 µM | 34.2 µM | 10.2 µM | 4.67 µM |  |  |  |  |  |  |  |  |
| COc1ccc(N/C=C\C(=O)c2cn(-c3ccccc3)nc2-c2ccc(Cl)cc2)cc1 | 10.7 µM | 8.93 µM | 30.8 µM | 6.89 µM | 6.46 µM |  |  |  |  |  |  |  |  |
| COc1cc(N/C=C\C(=O)c2cn(-c3ccccc3)nc2-c2ccc(Cl)cc2)cc(OC)c1OC | 9.98 µM | 12.7 µM | 46.6 µM | 17.8 µM | 5.64 µM |  |  |  |  |  |  |  |  |
| COc1cc(-c2nn(-c3ccccc3)cc2C(=O)/C=C\Nc2ccc(O)cc2)cc(OC)c1OC | 4.6 µM | 2.5 µM | 17.6 µM | 1.8 µM | 3.16 µM |  |  |  |  |  |  |  |  |
| COc1cc(-c2nn(-c3ccccc3)cc2C(=O)/C=C\Nc2ccc(F)cc2)cc(OC)c1OC | 7.7 µM | 12.5 µM | 25.7 µM | 4.78 µM | 15.6 µM |  |  |  |  |  |  |  |  |
| COc1ccc(N/C=C\C(=O)c2cn(-c3ccccc3)nc2-c2ccc(OC)cc2)cc1 | 13.4 µM | 8.76 µM | > 50 µM | > 50 µM | 6.78 µM |  |  |  |  |  |  |  |  |
| COc1ccc(-c2nn(-c3ccccc3)cc2C(=O)/C=C\Nc2cc(OC)c(OC)c(OC)c2)cc1 | 18.9 µM | 14.6 µM | > 50 µM | > 50 µM | 11.2 µM |  |  |  |  |  |  |  |  |
| COc1cc(N/C=C\C(=O)c2cn(-c3ccccc3)nc2-c2cc(OC)c(OC)c(OC)c2)cc(OC)c1OC | 14.1 µM | 8.4 µM | 20.9 µM | 5.1 µM | 7.98 µM |  |  |  |  |  |  |  |  |
| O=C(/C=C\Nc1ccc(F)cc1)c1cn(-c2ccccc2)nc1-c1ccc(Cl)cc1 | > 50 µM | > 50 µM | > 50 µM | 17.9 µM | > 50 µM |  |  |  |  |  |  |  |  |
| COc1cc(N/C=C\C(=O)c2cn(-c3ccccc3)nc2-c2ccc(F)cc2)cc(OC)c1OC | 4.89 µM | 7.77 µM | 32.8 µM | 12.6 µM | 9.35 µM |  |  |  |  |  |  |  |  |
| O=C(/C=C\Nc1ccc(O)cc1)c1cn(-c2ccccc2)nc1-c1ccc(Cl)cc1 | 4.43 µM | 2.5 µM | 22.6 µM | 1.5 µM | 1.91 µM | 2.1 | Active | Active | 49.2% | 45.8% | Active | Active | 10 |
| O=C(/C=C\Nc1ccc(F)cc1)c1cn(-c2ccccc2)nc1-c1ccc(F)cc1 | 7.9 µM | 6.5 µM | > 50 µM | 18.2 µM | 5.78 µM |  |  |  |  |  |  |  |  |
| O=c1[nH]cc(F)c(=O)[nH]1 [FLUOROURACIL] | 2.76 µM | 2.8 µM | 16.1 µM | 3.65 µM | 3.98 µM |  |  |  |  |  |  |  |  |

Reference: ChEMBL document CHEMBL3804806, “Synthesis of (Z)-1-(1,3-diphenyl-1H-pyrazol-4-yl)-3-(phenylamino)prop-2-en-1-one derivatives as potential anticancer and apoptosis inducing agents” (Eur J Med Chem, 2016)
